Values belong to the molecule of their own block, whether it stands above or below them. The source made the active and inactive calls. The rule behind the calls is not given here.
Legend:
[1] = Growth inhibition of human HBC5 cells after 48 hrs by sulforhodamine B assay; format: functional; conditions: HBC5, 48 h
Outline: (§1)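 Tested in the JFCR39 panel of 39 human cancer cell lines. Cells were exposed to compound for 48 h, and growth was measured as the change in total cellular protein by sulforhodamine B colorimetry. GI50 (molar concentration for 50% growth inhibition) was calculated by a previously reported method. Fingerprints were plotted as log differences of each line's GI50 from the panel mean.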

[2] = tested on: St-4; assay: Growth inhibition of human St-4 cells after 48 hrs by sulforhodamine B assay; format: functional; conditions: St-4, 48 h; outline: as §1
[3] = tested on: DMS-114; assay: Growth inhibition of human DMS114 cells after 48 hrs by sulforhodamine B assay; format: functional; conditions: DMS-114, 48 h; outline: as §1
[4] = tested on: SF-268; assay: Growth inhibition of human SF268 cells after 48 hrs by sulforhodamine B assay; format: functional; conditions: SF-268, 48 h; outline: as §1
[5] = Growth inhibition of human MDA-MB-23 cells after 48 hrs by sulforhodamine B assay; format: functional; conditions: MDA-MB-23, 48 h, read-out: pGI50 (converted); outline: as §1
[6] = tested on: MKN-7; assay: Growth inhibition of human MKN7 cells after 48 hrs by sulforhodamine B assay; format: functional; conditions: MKN-7, 48 h; outline: as §1
[7] = tested on: LOX IMVI; assay: Growth inhibition of human LOXIMVI cells after 48 hrs by sulforhodamine B assay; format: functional; outline: as §1
[8] = target: ABC-type oligopeptide transporter ABCB9 (Homo sapiens) (UniProt Q9NP78); assay: Effect on human GFP-tagged TAPL-mediated cellular uptake expressed in CHO-K1 cells assessed as localization to endoplasmic reticulum at 10 uM after 5 hrs using ER-Tracker red staining by confocal laser scanning microscopic analysis; format: cell-based
ABC-type oligopeptide transporter ABCB9 (Homo sapiens), sequence (Q9NP78 whole entry): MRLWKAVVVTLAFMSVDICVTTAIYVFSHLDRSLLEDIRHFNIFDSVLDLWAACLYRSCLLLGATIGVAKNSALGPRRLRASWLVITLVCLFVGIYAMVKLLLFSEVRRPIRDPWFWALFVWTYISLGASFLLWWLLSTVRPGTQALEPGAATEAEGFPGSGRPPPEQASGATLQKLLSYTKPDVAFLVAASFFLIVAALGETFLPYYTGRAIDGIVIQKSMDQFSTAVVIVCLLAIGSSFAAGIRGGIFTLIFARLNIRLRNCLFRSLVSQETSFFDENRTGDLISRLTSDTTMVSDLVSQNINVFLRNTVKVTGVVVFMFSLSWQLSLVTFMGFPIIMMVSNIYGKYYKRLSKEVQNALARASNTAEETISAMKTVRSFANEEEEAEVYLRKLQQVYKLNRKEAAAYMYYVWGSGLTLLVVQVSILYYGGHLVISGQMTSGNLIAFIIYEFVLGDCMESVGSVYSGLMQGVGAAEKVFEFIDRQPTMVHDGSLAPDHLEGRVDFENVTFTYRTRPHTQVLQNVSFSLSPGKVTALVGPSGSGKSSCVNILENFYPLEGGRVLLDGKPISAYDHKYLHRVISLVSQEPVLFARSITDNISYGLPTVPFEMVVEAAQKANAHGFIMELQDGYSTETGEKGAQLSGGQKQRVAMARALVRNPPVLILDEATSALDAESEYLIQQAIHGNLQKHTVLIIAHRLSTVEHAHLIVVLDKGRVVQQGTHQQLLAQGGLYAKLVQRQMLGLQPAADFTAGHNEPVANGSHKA
Outline: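 CHO-K1 cells were cultured two days at 37 °C in Ham's F12 with 7% fetal calf serum. They were loaded with 10 µM dansyl probe in medium for 5 h, washed five times, then stained with ER-Tracker Red. Live confocal imaging used 405 nm excitation for dansyl and 559 nm for the tracker, with overlap of signals assessed. Samples were run in duplicate.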

[9] = tested on: SF-539; assay: Growth inhibition of human SF539 cells after 48 hrs by sulforhodamine B assay; format: functional; conditions: SF-539, 48 h; outline: as §1
[10] = Growth inhibition of human MKN1 cells after 48 hrs by sulforhodamine B assay; format: functional; conditions: MKN-1, 48 h; outline: as §1
[11] = tested on: NCI-H23; assay: Growth inhibition of human NCI-H23 cells after 48 hrs by sulforhodamine B assay; format: functional; conditions: NCI-H23, 48 h; outline: as §1
[12] = tested on: NCI-H226; assay: Growth inhibition of human NCI-H226 cells after 48 hrs by sulforhodamine B assay; format: functional; conditions: NCI-H226, 48 h; outline: as §1
[13] = tested on: MKN-28; assay: Growth inhibition of human MKN28 cells after 48 hrs by sulforhodamine B assay; format: functional; conditions: MKN-28, 48 h; outline: as §1
[14] = tested on: DMS-273; assay: Growth inhibition of human DMS273 cells after 48 hrs by sulforhodamine B assay; format: functional; conditions: DMS-273, 48 h; outline: as §1
[15] = tested on: HCT-15; assay: Growth inhibition of human HCT15 cells after 48 hrs by sulforhodamine B assay; format: functional; conditions: HCT-15, 48 h; outline: as §1
[16] = tested on: HT-29; assay: Growth inhibition of human HT-29 cells after 48 hrs by sulforhodamine B assay; format: functional; conditions: HT-29, 48 h; outline: as §1
[17] = target: ABC-type oligopeptide transporter ABCB9 (Homo sapiens) (UniProt Q9NP78); assay: Effect on human GFP-tagged TAPL-mediated cellular uptake expressed in CHO-K1 cells assessed as localization to lysosome at 10 uM after 5 hrs by confocal laser scanning microscopic analysis
[18] = tested on: A549; assay: Growth inhibition of human A549 cells after 48 hrs by sulforhodamine B assay; format: functional; conditions: A549, 48 h; outline: as §1
[19] = tested on: NCI-H522; assay: Growth inhibition of human NCI-H522 cells after 48 hrs by sulforhodamine B assay; format: functional; conditions: NCI-H522, 48 h; outline: as §1
[20] = Growth inhibition of human BSY1 cells after 48 hrs by sulforhodamine B assay; format: functional; conditions: BSY-1, 48 h; outline: as §1
[21] = Growth inhibition of human HBC4 cells after 48 hrs by sulforhodamine B assay; format: functional; conditions: HBC4, 48 h; outline: as §1
[22] = Cytotoxicity against CHOK1 cells at 10 uM after 24 hrs; format: cell-based, Cricetulus griseus; conditions: chinese hamster, cho-k1, 24 h
Outline: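 CHO-K1 cells were grown two days at 37 °C in Ham's F12 with 7% fetal calf serum in glass-bottomed dishes. They were exposed to 10 µM probe for 5 h, washed, and imaged. Dishes were then incubated a further 24 h. Toxicity was judged by microscopic inspection for desquamated or suspended cells.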

[23] = tested on: MKN-45; assay: Growth inhibition of human MKN45 cells after 48 hrs by sulforhodamine B assay; format: functional; conditions: MKN-45, 48 h; outline: as §1
[24] = tested on: OVCAR-4; assay: Growth inhibition of human OVCAR4 cells after 48 hrs by sulforhodamine B assay; format: functional; conditions: OVCAR-4, 48 h; outline: as §1
[25] = tested on: ACHN; assay: Growth inhibition of human ACHN cells after 48 hrs by sulforhodamine B assay; format: functional; outline: as §1
[26] = tested on: OVCAR-5; assay: Growth inhibition of human OVCAR5 cells after 48 hrs by sulforhodamine B assay; format: functional; conditions: OVCAR-5, 48 h; outline: as §1
[27] = tested on: SK-OV-3; assay: Growth inhibition of human SKOV3 cells after 48 hrs by sulforhodamine B assay; format: functional; conditions: SK-OV-3, 48 h; outline: as §1
[28] = tested on: NCI-H460; assay: Growth inhibition of human NCI-H460 cells after 48 hrs by sulforhodamine B assay; format: functional; conditions: NCI-H460, 48 h; outline: as §1
[29] = tested on: KM12; assay: Growth inhibition of human KM12 cells after 48 hrs by sulforhodamine B assay; format: functional; conditions: KM12, 48 h; outline: as §1
[30] = tested on: MKN-74; assay: Growth inhibition of human MKN74 cells after 48 hrs by sulforhodamine B assay; format: functional; conditions: MKN-74, 48 h; outline: as §1
[31] = tested on: SF-295; assay: Growth inhibition of human SF295 cells after 48 hrs by sulforhodamine B assay; format: functional; conditions: SF-295, 48 h; outline: as §1
[32] = tested on: HCC 2998; assay: Growth inhibition of human HCC2998 cells after 48 hrs by sulforhodamine B assay; format: functional; conditions: HCC 2998, 48 h, read-out: pGI50 (converted); outline: as §1
[33] = tested on: SNB-78; assay: Growth inhibition of human SNB78 cells after 48 hrs by sulforhodamine B assay; format: functional; conditions: SNB-78, 48 h; outline: as §1
[34] = tested on: U-251; assay: Growth inhibition of human U251 cells after 48 hrs by sulforhodamine B assay; format: functional; conditions: U-251, 48 h; outline: as §1
[35] = tested on: PC-3; assay: Growth inhibition of human PC3 cells after 48 hrs by sulforhodamine B assay; format: functional; conditions: PC-3, 48 h; outline: as §1
[36] = tested on: SNB-75; assay: Growth inhibition of human SNB75 cells after 48 hrs by sulforhodamine B assay; format: functional; conditions: SNB-75, 48 h; outline: as §1
[37] = tested on: OVCAR-3; assay: Growth inhibition of human OVCAR-3 cells after 48 hrs by sulforhodamine B assay; format: functional; conditions: OVCAR-3, 48 h; outline: as §1
[38] = tested on: DU-145; assay: Growth inhibition of human DU145 cells after 48 hrs by sulforhodamine B assay; format: functional; conditions: DU-145, 48 h, read-out: pGI50 (converted); outline: as §1
[39] = Growth inhibition of human RXF631L cells after 48 hrs by sulforhodamine B assay; format: functional; conditions: RXF 631, 48 h; outline: as §1
[40] = tested on: OVCAR-8; assay: Growth inhibition of human OVCAR8 cells after 48 hrs by sulforhodamine B assay; format: functional; conditions: OVCAR-8, 48 h; outline: as §1
[41] = tested on: MCF7; assay: Growth inhibition of human MCF7 cells after 48 hrs by sulforhodamine B assay; format: functional; conditions: MCF7, 48 h; outline: as §1
[42] = tested on: HCT-116; assay: Growth inhibition of human HCT116 cells after 48 hrs by sulforhodamine B assay; format: functional; conditions: HCT-116, 48 h; outline: as §1

GI50 [6]: 0.0398 µM | Activity [8]: Active | GI50 [11]: 3.47 µM | GI50 [12]: 29.5 µM | GI50 [13]: 0.0692 µM | GI50 [15]: > 100 µM | GI50 [16]: > 100 µM | Activity [17]: inactive | GI50 [18]: > 100 µM | GI50 [19]: 4.9 µM | GI50 [23]: > 100 µM | GI50 [24]: > 100 µM | GI50 [25]: > 100 µM | GI50 [26]: > 100 µM | GI50 [27]: > 100 µM | GI50 [28]: > 100 µM | GI50 [30]: 1.55 µM | GI50 [32]: > 100 µM | GI50 [34]: > 100 µM | GI50 [35]: 81.3 µM | GI50 [37]: > 100 µM | GI50 [38]: > 100 µM | GI50 [40]: > 100 µM | GI50 [41]: 6.03 µM | GI50 [42]: 8.91 µM
Compound: C[C@H]1C=C(CCCCCCCCCCCC[C@@H](O)[C@H]2CC[C@H]([C@H](O)CCCCCCCCCNS(=O)(=O)c3cccc4c(N(C)C)cccc34)O2)C(=O)O1
GI50 [1]: > 100 µM | GI50 [2]: > 100 µM | GI50 [3]: 0.0234 µM | GI50 [4]: > 100 µM | GI50 [5]: > 100 µM | GI50 [7]: > 100 µM | GI50 [9]: > 100 µM | GI50 [10]: > 100 µM | GI50 [14]: > 100 µM | GI50 [20]: > 100 µM | GI50 [21]: > 100 µM | Activity [22]: Non-toxic | GI50 [29]: > 100 µM | GI50 [31]: 0.513 µM | GI50 [33]: > 100 µM | GI50 [36]: > 100 µM | GI50 [39]: > 100 µM

Compound: CCCCCCCCCCCC[C@@H](O)[C@H]1CC[C@H]([C@H](O)CCCCCCCCCCCCC2=C[C@H](C)OC2=O)O1 [REL-SOLAMIN]
GI50 [1]: > 100 µM | GI50 [2]: > 100 µM | GI50 [3]: 4.37 µM | GI50 [4]: > 100 µM | GI50 [5]: > 100 µM | GI50 [6]: 12.9 µM | GI50 [7]: 29.5 µM | GI50 [9]: > 100 µM | GI50 [10]: > 100 µM | GI50 [11]: 72.4 µM | GI50 [12]: > 100 µM | GI50 [13]: 14.1 µM | GI50 [14]: > 100 µM | GI50 [15]: > 100 µM | GI50 [16]: > 100 µM | GI50 [18]: > 100 µM | GI50 [19]: 57.5 µM | GI50 [20]: > 100 µM | GI50 [21]: > 100 µM | GI50 [23]: > 100 µM | GI50 [24]: > 100 µM | GI50 [25]: > 100 µM | GI50 [26]: > 100 µM | GI50 [27]: > 100 µM | GI50 [28]: > 100 µM | GI50 [29]: > 100 µM | GI50 [30]: > 100 µM | GI50 [31]: > 100 µM | GI50 [32]: > 100 µM | GI50 [33]: > 100 µM | GI50 [34]: > 100 µM | GI50 [35]: > 100 µM | GI50 [36]: > 100 µM | GI50 [37]: > 100 µM | GI50 [38]: > 100 µM | GI50 [39]: > 100 µM | GI50 [40]: > 100 µM | GI50 [41]: 70.8 µM | GI50 [42]: > 100 µM

From ChEMBL document CHEMBL1287802, “Convergent synthesis of fluorescence-labeled probes of Annonaceous acetogenins and visualization of their cell distribution” (Bioorg Med Chem, 2010)
